Data reported in ChEMBL document CHEMBL3627689, “Structural design, synthesis and pharmacological evaluation of 4-thiazolidinones against Trypanosoma cruzi” (Bioorg Med Chem, 2015).
Activity calls are given as the source filed them. No cut-off for these calls is given here.

Tests used:
[1] = tested on: Trypanosoma cruzi; experiment: Potency index, ratio of benznidazole IC50 to compound IC50 for amastigote stage of Trypanosoma cruzi Y in BALB/c mouse macrophages; format: functional
[2] = tested on: Trypanosoma cruzi; experiment: Antiparasitic activity against amastigote stage of Trypanosoma cruzi Y in BALB/c mouse macrophages assessed as decrease in number of intracellular amastigotes at 50 uM incubated for 6 hrs by Giemsa staining-based optical microscopic analysis; format: functional, organism-based
Outline: (§1)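 Thioglycolate-elicited peritoneal macrophages from BALB/c mice, 2 × 10⁵ cells/well on coverslips in RPMI + 10% FBS for 24 h, then infected with Y strain trypomastigotes (10 per macrophage) for 2 h. Free parasites washed off. Compounds added at 50 µM for 6 h, medium replaced, 3 days further culture. Methanol fixation, Giemsa staining, 100 cells counted per slide. Triplicate, two independent experiments.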

[3] = Selectivity index, ratio of CC50 for mouse J774 cells to IC50 for bloodstream trypomastigote stage of Trypanosoma cruzi Y
[4] = tested on: Trypanosoma cruzi; experiment: Antiparasitic activity against amastigote stage of Trypanosoma cruzi Y in BALB/c mouse macrophages assessed as decrease in number of intracellular amastigotes incubated for 6 hrs by Giemsa staining-based optical microscopic analysis; format: functional, organism-based
Outline: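 Peritoneal BALB/c macrophages (thioglycolate-elicited) were infected with Y strain trypomastigotes at 10:1 for 2 h and washed. Compounds at five concentrations (1–50 µM) were applied for 6 h, followed by fresh medium and 3 days of culture. Amastigotes per 100 macrophages were counted after Giemsa staining.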

[5] = tested on: Trypanosoma cruzi; experiment: Antiparasitic activity against amastigote stage of Trypanosoma cruzi Y in BALB/c mouse macrophages assessed as decrease in number of infected cells at 50 uM incubated for 6 hrs by Giemsa staining-based optical microscopic analysis; format: functional, organism-based; outline: as §1
[6] = tested on: Trypanosoma cruzi; experiment: Antiparasitic activity against bloodstream trypomastigote stage of Trypanosoma cruzi Y assessed as parasite viability after 24 hrs by Neubauer chamber analysis; format: functional, organism-based
Outline: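 Y strain bloodstream trypomastigotes were harvested from infected LLC-MK2 cell supernatants. They were exposed to compounds at five concentrations for 24 h at 37 °C, 5% CO₂. Viable parasites were counted in a Neubauer chamber by motility. Inhibition was calculated relative to untreated cultures, and IC50 was derived by non-linear regression.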

[7] = molecular target: Cruzipain (Trypanosoma cruzi) (UniProt P25779); experiment: Competitive inhibition of Trypanosoma cruzi Cruzain using Z-FR-AMC as substrate at 100 uM preincubated for 10 mins followed by substrate addition measured every 12 secs for 5 mins by fluorescence assay relative to control
[8] = tested on: Trypanosoma cruzi; experiment: Potency index, ratio of benznidazole IC50 to compound IC50 for bloodstream trypomastigote stage of Trypanosoma cruzi Y; format: functional
[9] = Cytotoxicity against mouse J774 cells assessed as cell viability after 72 hrs by Alamar Blue assay; format: cell-based
Outline: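 J774 macrophages were plated at 5 × 10⁴ cells/mL in RPMI + 10% FBS with gentamycin and grown 24 h at 37 °C, 5% CO₂. Compounds in DMSO (final <1%) were added at six concentrations (0.41–100 µM) in triplicate for 72 h. Viability was read by AlamarBlue at 570/600 nm after 6 h. CC50 came from three independent experiments, with gentian violet as positive control.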

[10] = tested on: Trypanosoma cruzi; experiment: Antiparasitic activity against bloodstream trypomastigote stage of Trypanosoma cruzi Y infected in BALB/c mouse assessed as increase in survival rate by measuring mortality at 100 mg/kg, po qd administered for 5 days measured until 30 days; format: functional, organism-based
Outline: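 Female BALB/c mice (6 per group) were infected with 10⁴ Y strain trypomastigotes. From day 5 post-infection they received 100 mg/kg orally once daily for 5 days. Controls were vehicle (untreated infected) and benznidazole 100 mg/kg. Survival was followed for 30 days after infection in one experiment.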

[11] = tested on: Trypanosoma cruzi; experiment: Antiparasitic activity against bloodstream trypomastigote stage of Trypanosoma cruzi Y infected in BALB/c mouse assessed as reduction of parasitemia at 100 mg/kg, po qd administered for 5 days measured on day 10 post infection relative to vehicle-treated control; format: functional; parameters: scale not given: the % may be the effect or the level left
Outline: (§2)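 Female BALB/c mice (6 per group, randomized) were infected with 10⁴ Y strain trypomastigotes. They were dosed orally at 100 mg/kg once daily for 5 days starting day 5 post-infection. Parasitemia was counted as trypomastigotes in fresh blood. Reduction = (vehicle mean − treated mean)/vehicle mean × 100%.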

[12] = tested on: Mus musculus; experiment: Toxicity in BALB/c mouse infected with bloodstream trypomastigote stage of Trypanosoma cruzi Y assessed as body weight loss at 100 mg/kg, po qd administered for 5 days; format: organism-based; details: in vivo, 120 h
[13] = tested on: Trypanosoma cruzi; experiment: Antiparasitic activity against bloodstream trypomastigote stage of Trypanosoma cruzi Y infected in BALB/c mouse assessed as reduction of parasitemia at 100 mg/kg, po qd administered for 5 days measured on day 12 post infection relative to vehicle-treated control; format: functional; parameters: scale not given: the % may be the effect or the level left; outline: as §2
[14] = tested on: Leishmania; experiment: Antiparasitic activity against Leishmania; format: functional
[15] = tested on: Trypanosoma cruzi; experiment: Antichagasic activity against Trypanosoma cruzi; format: functional

Cruzipain (Trypanosoma cruzi), sequence (P25779 123-467 limits assumed): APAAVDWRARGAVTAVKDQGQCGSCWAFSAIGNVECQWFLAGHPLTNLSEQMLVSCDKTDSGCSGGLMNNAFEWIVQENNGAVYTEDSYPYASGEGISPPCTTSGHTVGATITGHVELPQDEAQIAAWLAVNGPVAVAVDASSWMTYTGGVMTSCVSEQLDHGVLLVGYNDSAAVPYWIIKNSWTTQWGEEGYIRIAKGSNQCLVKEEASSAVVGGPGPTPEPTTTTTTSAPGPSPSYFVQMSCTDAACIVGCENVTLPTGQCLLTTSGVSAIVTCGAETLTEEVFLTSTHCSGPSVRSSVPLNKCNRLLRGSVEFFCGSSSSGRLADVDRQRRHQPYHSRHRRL

Structure (SMILES) | Ratio CC50/IC50 [3] | IC50 [6] | inhibition [7] | CC50 at 72 h [9] | also measured
C/C(=N\N=C1\SC(C)C(=O)N1c1ccccc1)c1ccc(Cl)c(Cl)c1 (centres undefined) | 6 | 4.2 µM | 43% | 26.1 µM | Ratio IC50 [1]: 2; Activity [2]: Active; IC50 [4]: 5.9 µM; Activity [5]: Active; Ratio IC50 [8]: 2
O=C(Cn1ccnc1[N+](=O)[O-])NCc1ccccc1 [BENZNIDAZOLE] | >9.4 | 10.6 µM | – | > 100 µM | Activity [2]: Active; Activity [10]: Active; Activity [11]: >99%; Activity [5]: Active; Activity [12]: Non-toxic; Activity [13]: >99%
O=C(N[C@@H](Cn1ccnc1)c1ccc(Cl)cc1Cl)c1ccc(-c2nnc(-c3ccccc3)o2)cc1 | – | – | – | – | Activity [14]: 60%
C/C(=N\N=C1\SCC(=O)N1C)c1ccc(Cl)c(Cl)c1 | – | > 50 µM | 0% | > 100 µM | –
C/C(=N\N=C(\N)S)c1ccc(Cl)c(Cl)c1 | 1.7 | 7.1 µM | 85% | 13.4 µM | –
C/C(=N\N=C1/NC(=O)CS1)c1ccc(Cl)c(Cl)c1 | – | > 50 µM | 54% | 76.5 µM | –
C/C(=N\N=C1\SC(C(C)C)C(=O)N1C)c1ccc(Cl)c(Cl)c1 (centres undefined) | – | > 50 µM | 38% | > 100 µM | –
C/C(=N\N=C1\SCC(=O)N1c1ccccc1)c1ccc(Cl)c(Cl)c1 | – | > 50 µM | 43% | > 100 µM | –
O=C(N[C@@H](Cn1ccnc1)c1ccc(-c2ccc(F)cc2)cc1F)c1ccc(-c2nnc(-c3ccccc3)o2)cc1 | – | – | – | – | Activity [14]: 89%; Activity [15]: 100%
CNC(=S)N/N=C(\C)c1ccc(Cl)c(Cl)c1 | – | 11.2 µM | 28% | > 100 µM | –
C/C(=N\N=C1\SC(C(C)C)C(=O)N1c1ccccc1)c1ccc(Cl)c(Cl)c1 (centres undefined) | >58 | 1.7 µM | 23% | > 100 µM | Ratio IC50 [1]: 4; Activity [2]: Active; Activity [10]: Active; IC50 [4]: 3.1 µM; Activity [11]: 86.7%; Activity [5]: Active; Ratio IC50 [8]: 6; Activity [12]: Non-toxic; Activity [13]: 97.1%
C/C(=N\N=C1/NC(=O)C(C(C)C)S1)c1ccc(Cl)c(Cl)c1 (centres undefined) | >5.9 | 16.9 µM | 49% | > 100 µM | –
CCC1S/C(=N/N=C(\C)c2ccc(Cl)c(Cl)c2)N(C)C1=O (centres undefined) | >2 | 48.5 µM | 20% | > 100 µM | –
C/C(=N\N=C1\SC(c2ccccc2)C(=O)N1C)c1ccc(Cl)c(Cl)c1 (centres undefined) | – | 41.5 µM | 29% | 97.6 µM | –
CCC1S/C(=N/N=C(\C)c2ccc(Cl)c(Cl)c2)N(c2ccccc2)C1=O (centres undefined) | 8 | 2.9 µM | 24% | 23.3 µM | Ratio IC50 [1]: 4; Activity [2]: Active; IC50 [4]: 3.2 µM; Activity [5]: Active; Ratio IC50 [8]: 3
C/C(=N\N=C1/NC(=O)C(c2ccccc2)S1)c1ccc(Cl)c(Cl)c1 (centres undefined) | – | > 50 µM | 61% | 96.9 µM | –
C/C(=N\N=C1\SC(c2ccccc2)C(=O)N1c1ccccc1)c1ccc(Cl)c(Cl)c1 (centres undefined) | 1.5 | 17.7 µM | 27% | 27.1 µM | –
C/C(=N\N=C1\SC(C)C(=O)N1C)c1ccc(Cl)c(Cl)c1 (centres undefined) | – | > 50 µM | 32% | > 100 µM | –
CCC1S/C(=N/N=C(\C)c2ccc(Cl)c(Cl)c2)NC1=O (centres undefined) | – | > 50 µM | 49% | 76.7 µM | –
C/C(=N\N=C1/NC(=O)C(C)S1)c1ccc(Cl)c(Cl)c1 (centres undefined) | >2 | 49.5 µM | 49% | > 100 µM | –
C/C(=N\NC(=S)Nc1ccccc1)c1ccc(Cl)c(Cl)c1 | – | > 50 µM | 0% | > 100 µM | –
CN(C)c1ccc(C(=C2C=CC(=[N+](C)C)C=C2)c2ccc(N(C)C)cc2)cc1 [GENTIAN VIOLET] | – | – | – | 0.45 µM | –
